A short description of series [1]: Reaction kinetics of acrolein–azide 1,3-dipolar cycloaddition. Format: physicochemical.
Series [2] has as its system A549 cell xenograft-bearing nude mice. Put plainly: Intravenous therapy of xenograft mice. Format: in vivo, mouse. As to conditions: 240 nmol; for survival: every three days for ten days; for tumor growth: every three days for ten days (four injections). The gist of the method:
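Nude mice bearing A549 xenografts were injected intravenously every three days over ten days, four injections in total, at twice the intratumoral concentration. Comparison groups matched the intratumoral study. Tumour growth and body weight were monitored.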

Series [3] has the same test system. The series is described as follows: Intratumor therapy of xenograft mice. The class given is in vivo, mouse. As to conditions: intratumoral, 120 nmol. An outline of the steps:
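Nude mice bearing A549 xenografts received intratumoral injections once daily for 12 days. Comparison groups were vehicle, the azide control, the phenyl-azide conjugate and free drug. Tumour growth, body weight and survival were monitored.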

Series [4] can be described thus: In vivo drug release analysis. The arrangement: species or system mouse. Conditions: two hours after intratumoral administration. The gist of the method: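 A549 xenograft-bearing nude mice were dosed intratumorally. Two hours later, tumour and urine extracts were analysed by RP-HPLC for intact prodrug and free drug.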

For `[N-]=[N+]=Nc1ccccc1` [Compound 1a, phenyl azide], the “second-order rate constant (k), reaction with acrolein to give triazoline 3a” value in series [1] (formation of triazoline 3a) was found to be 0.00065 M⁻¹ s⁻¹.
For the compound `CC(C)c1cccc(C(C)C)c1N=[N+]=[N-]` [Compound 1d, 2,6-diisopropylphenyl azide], in series [1] (formation of 4d), the “second-order rate constant (k), formation of 4-formyl-1,2,3-triazole 4d” value turned out to be 0.00095 M⁻¹ s⁻¹. Besides, the “second-order rate constant (k), reaction with acrolein to give heterocycle 6” value in series [1] (formation of heterocycle 6) is 0.00633 M⁻¹ s⁻¹. Also, in series [1] (times faster), the “rate ratio, formation of heterocycle 6 versus 4-formyl-1,2,3-triazole 4d” value turned out to be 6.6 times. In addition, the “rate constant ratio, 1d to heterocycle 6 versus 1a to triazoline 3a” value in series [1] (times higher) was 9.7 times.
As to `Cc1cc(C(C)C)c(N=[N+]=[N-])c(C(C)C)c1` [Compound 9, 4-methyl-2,6-diisopropyl-phenyl azide], the tumor size came to 800 mm^3 in series [2] (by two weeks) and 900 mm^3 in series [3] (in two weeks). In addition, the survival entry is “survived less than three weeks after treatment” in series [2] and “survived less than twelve days after treatment” in series [3] (every day for 12 days). The tumor growth result in series [2] is “does not have any effect”; in series [3] (every day for 12 days), “does not retard the tumor growth”.
`CO[C@@]12[C@H](COC(N)=O)C3=C(C(=O)C(C)=C(N)C3=O)N1C[C@@H]1N[C@@H]12` [MMC, mitomycin C]: the body weight result in series [2] (every three days) was “the body weight loss was very drastic”. In addition, in series [2], the survival result is recorded as “could not survive before the fourth injection” and the tumor growth entry is “significantly inhibited tumor growth”. Also, the inflammation result in series [2] (tenth day of treatment) is given as “inflammation in the tail area”. Besides, in series [3] (every day for 12 days), the body weight entry is on record as “more body weight loss”, the survival entry was “survived less than five days after treatment” and the tumor growth result is recorded as “significantly inhibits tumor growth”. Also, the “inflammation and ADRs” value in series [3] (post-treatment day 4) is on record as “inflammation on the whole body”. In series [4], the “compound detected in tumor extract” value was “the free drug could not be detected from the tumor” and the “compound detected in urine extract” value is “the secreted MMC drug was present in the urine”.
